Screening data as filed in PubChem.
Compounds with a hit are over-represented: about 1.8% of the library has one in this group of screens.
MC4R barr agon – agonists of human melanocortin 4 receptor (MC4R) beta-arrestin. P32245. U2OS MC4R beta-arrestin complementation, luminescence; percent of melanotan II response, DMSO zero. activation, % at 8.9 µM. 0.98% of 360,000 active. AID 540308;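 active = activation above a per-plate cutoff, the mean activation of sample wells on that plate plus 3 SD, cut at about 8% in these data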
Target sequence (P32245 whole entry, looked up): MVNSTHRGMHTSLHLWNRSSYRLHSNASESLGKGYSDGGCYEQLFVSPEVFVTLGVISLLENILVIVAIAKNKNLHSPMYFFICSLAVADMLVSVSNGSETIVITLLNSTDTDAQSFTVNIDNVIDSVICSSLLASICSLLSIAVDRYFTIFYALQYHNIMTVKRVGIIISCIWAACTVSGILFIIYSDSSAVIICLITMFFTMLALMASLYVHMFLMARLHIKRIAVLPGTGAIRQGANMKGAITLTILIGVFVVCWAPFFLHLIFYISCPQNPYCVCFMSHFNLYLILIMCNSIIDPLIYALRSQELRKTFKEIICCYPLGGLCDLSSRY
NTR1 agonist – agonists of human neurotensin receptor NTR1; 0.17% of 330,000 active; NTR1-U2OS beta-arrestin-GFP spot imaging, agonist mode; activation, % at 20 µM; P30989;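 active = activation at or above 40% of the spot to cytoplasm intensity ratio, with at least 20 cells analyzed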;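 note: 0% = DMSO without peptide and 100% = 100 nM NTR1 peptide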
MC4R antagonist – blocks human MC4R cAMP signaling | inhibition, % at 6.5 µM | 0.48% of 360,000 active | P32245 | MC4R-expressing cells, MTII-stimulated cAMP, LANCE TR-FRET;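 active = inhibition above its plate's cutoff, the mean of tested wells on that plate plus 3 SD, cut at about 29% in these data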;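 note: 0% = Melanotan II alone and 100% = Melanotan II plus saturating MCL0020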
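System: U2OS-MC4R stable cell line; Technique: Eu-cAMP/anti-cAMP TR-FRET, emission 671 nm; Repeats: single well per compound; Also added: Melanotan II; Dosing: one concentration, 6.5 µM nominal; Schedule: 30-min compound, 1-h challenge, 1-h detection, room temperature.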
AI-2 QS modul – Vibrio harveyi AI-2 quorum sensing modulation | AID 2094 | activity change, % at 7.5 µM | 0.4% of 300,000 active | Vibrio harveyi JMH597 AI-2 luminescence/OD600 ratio, 9 h; active compounds read low; strain lacks LuxN and CqsS sensors; 0 = neutral-control median; in the data active = activity change below about -75%, passing the limit was not always enough;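 note: luminescence divided by OD600 gain over 9 h not by final OD600 alone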
U2OS cAMP counter – counter-screen for MC4R antagonists: nonselective cAMP signaling inhibitors | shares compounds with MC4R antagonist | parental U2OS, forskolin cAMP, LANCE TR-FRET | inhibition, % at 6.5 µM | 26% of 1,600 active;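 active = mean inhibition over triplicates above the low-control well mean plus 3 SD, set per campaign, cut at about 13% in these data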;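 note: signal is single emission at 671 nm which falls as cellular cAMP rises; 0% = forskolin-stimulated wells and 100% = buffer without forskolin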
MC4R antag conf – human MC4R cAMP antagonism confirmation; shares compounds with MC4R antagonist; MC4R-expressing cells, MTII-stimulated cAMP, TR-FRET; inhibition, % at 6.5 µM; 27% of 1,600 active; in the data active = inhibition above about 29%;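 note: 0% = agonist stimulated wells alone and 100% = agonist stimulated wells plus saturating reference antagonist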
Active calls of the source: *; . = not tested or not shown; + = active, no number.

SMILES	MC4R barr agon	NTR1 agonist	MC4R antagonist	AI-2 QS modul	U2OS cAMP counter	MC4R antag conf
Cc1cn([C@@H](CCCCNC(=O)OC(C)(C)C)C(=O)NCCCCCCCCCCC(=O)N2CCN(C(=O)OC(C)(C)C)CC2)nn1	1	14	4	.	.	.
CSc1ccccc1-c1n[nH]c(=S)o1	-2	-1	90*	57	50*	94*
O=C(NCc1cccnc1)c1cccc(S(=O)(=O)NCc2ccccc2)c1	-2	0	-8	40	.	.
COc1ccc(Cl)cc1-c1n[nH]c(=S)o1	-1	-3	72*	25	45*	78*
COc1ccccc1N(C(C)=O)C1=C(Cl)C(=O)c2ccccc2C1=O	-4	.	98*	.	50*	13
COc1ccc2c(c1)CCC1(C)CC(=O)C(Br)=C21 (stereo not given)	0	.	40*	.	34*	53*
COc1ccccc1-n1cc([C@@H]2C[C@H]3CN(c4ccccc4)C(=O)[C@]34CCCN24)cn1	-2	0	35*	0	0	-8
O=C(NCc1ccncc1)c1cc(C(=O)C2CCCCC2)c[nH]1	-1	2	30*	30	4	-7
COc1cc(C(=O)OCC(=O)NC(N)=O)cc(CN2C(=O)c3ccccc3C2=O)c1OC	0	-1	3	11	.	.
CC(=O)c1cccc(S(=O)(=O)N2CCC(C(=O)OC3CCOC3=O)CC2)c1 (stereo not given)	-1	5	40*	.	19*	57*
O=C(O)c1ccccc1C(=O)c1cccc2c(Br)cccc12	-3	.	+	.	+	+
O=[N+]([O-])c1cc(-c2nc(-c3ccncc3)no2)ccc1Cl	-1	3	39*	24	18*	47*
CN(c1ccc(OCC(=O)OCC(=O)Nc2ccc(OC(F)F)cc2)cc1)S(=O)(=O)c1cccs1	-2	5	9	.	.	.
CCOC(=O)c1cc(-c2csc(-c3ccc(C(F)(F)F)cc3)n2)on1	1	0	37*	.	2	-8
O=C1CN(S(=O)(=O)c2cccc(Cl)c2Cl)CCN1	-1	0	-8	.	.	.
C=C1CC2(CC(c3ccccc3)OC(c3ccccc3)C2)OC1=O (stereo not given)	-1	.	34*	.	21*	46*
COc1ccc(Cc2nc3c([nH]2)c(=O)n(C)c(=O)n3C)cc1OC	-2	.	-41	.	.	.
COc1ccc2cc(C3=CC(=O)CCC3)ccc2c1	-2	.	-10	.	.	.
COc1ccc([C@H]2C[C@@H](O)[C@H](n3cc(COC(=O)c4ccccc4)nn3)CN2C(=O)C2CCCCC2)cc1	1	.	11	.	.	.
Nc1c(NC=O)c(=O)n(Cc2ccccc2)c(=O)n1Cc1ccccc1	-1	-1	8	23	.	.
CCOC(=O)C(=O)Nc1cccc(C(=O)OCC)c1	0	0	29*	28	1	2
Cc1cccc(N2CC(C(=O)Nc3ccc(S(=O)(=O)N4CCOCC4)cc3)CC2=O)c1 (stereo not given)	2	0	30*	5	1	5
CCn1c(COC(=O)CNC(=O)c2ccccc2F)nc2cc(S(=O)(=O)N(C)C)ccc21	-1	2	7	21	.	.
Cc1ccc(C(=O)NNC(=O)c2ccoc2C)s1	2	-2	1	.	.	.
COc1ccc(C)cc1Nc1n[n+](-c2ccccc2)c(-c2ccc(SC)cc2)s1	0	2	-11	19	.	.
SMILES	MC4R barr agon	NTR1 agonist	MC4R antagonist	AI-2 QS modul	U2OS cAMP counter	MC4R antag conf
Oc1cccc(C(O)CNCc2ccc(-c3ccccc3)cc2)c1 (stereo not given)	-1	3	-5	9	.	.
CC(C)(C)c1cc(C(c2cccnc2)N2CCN(CCO)CC2)cc(C(C)(C)C)c1O (stereo not given)	-3	1	29*	128	10	19
O=C(CCc1ccccc1)NC(NC(=S)Nc1cccc(Cl)c1)C(Cl)(Cl)Cl (stereo not given)	6	1	15	39	.	.
Cc1ccc(NC(=O)c2cc(NC(=O)c3ccco3)ccc2N2CCOCC2)cc1	-1	0	-1	51	.	.
Cc1ccc(C(=O)OCC(=O)N(C)c2c(N)n(Cc3ccccc3)c(=O)[nH]c2=O)s1	-2	0	7	4	.	.
Oc1ccc(/C=N/N=C/c2ccc(O)c(O)c2)cc1O	-1	2	-1	23	.	.
COc1ccc2[nH]c3c(=S)nc[nH]c3c2c1	-2	-1	38*	1	4	13
O=C1/C(=C\c2ccc(Cl)c(Cl)c2)CN(C(=O)CCN2CCOCC2)C/C1=C/c1ccc(Cl)c(Cl)c1	-4	.	37*	.	26*	31*
COc1ccc([N+](=O)[O-])c(C=CC(=O)c2ccccn2)c1	0	.	30*	.	-1	14
NNC(=O)CNC(=O)C12CC3CC(CC(C3)C1)C2	3	-2	29*	18	-5	-16
CCOC(=O)C1=C(CSc2nccn2C)NC(=O)NC1c1cc(C)ccc1C (stereo not given)	2	3	-5	12	.	.
C[C@@H]1CN(Cc2nc(Cc3ccccc3F)no2)C[C@H](C)O1	1	0	33*	13	-3	-13
CC(=O)Nc1ccc2c(COC(=O)[C@@H](NS(=O)(=O)c3ccc(C)cc3)C(C)C)cc(=O)oc2c1	-1	2	9	.	.	.
O=C(COC(=O)c1cnc(Cl)c(Cl)c1)NC1CCCCCC1	-5	4	29*	.	27*	48*
Cc1nnc2n(-c3ccccc3)c(=O)c3c4c(sc3n12)COC(C)(C)C4	0	0	4	-9	.	.
COc1ccc(N(C)S(=O)(=O)c2cccc(C(=O)OCC(=O)NCc3ccccc3OC)c2)cc1	-1	4	30*	1	3	5
COc1ccc(CN(C)S(=O)(=O)c2nnc(NC(=O)c3ccc(C)cc3)s2)cc1OC	-1	1	30*	20	4	23
Cc1ccc(S(=O)(=O)N2CCCOC2CNC(=O)C(=O)NC2CCCC2)cc1 (stereo not given)	0	-1	0	27	.	.
CC1=NN(c2ccccc2)C(=O)/C1=C\c1cn(-c2ccccc2)nc1C	3	7	28*	19	5	6
Cc1ccc(OCC(=O)NNC(=O)C2CCN(c3nc(C)cc(C)n3)CC2)cc1	1	0	29*	26	-4	-20
